Measured values published in ChEMBL document CHEMBL4130628, “Identification and Pharmacological Profile of an Indane Based Series of Ghrelin Receptor Full Agonists” (J Med Chem, 2018).
pEC50, pIC50: −log10 of the molar value. In brackets after ≈: the same amount, converted by molar mass. Activity calls are given as the source filed them. No cut-off for these calls is given here.

Key:
[1] = target: T1, Growth hormone secretagogue receptor type 1 (Homo sapiens, UniProt Q92847); assay: Displacement of human [125I]-ghrelin from GHS-R1a (unknown origin) expressed in HEK293 cell membranes after 1 hr by radioligand binding assay; conditions: read-out: IC50
T1 sequence (Q92847 whole entry): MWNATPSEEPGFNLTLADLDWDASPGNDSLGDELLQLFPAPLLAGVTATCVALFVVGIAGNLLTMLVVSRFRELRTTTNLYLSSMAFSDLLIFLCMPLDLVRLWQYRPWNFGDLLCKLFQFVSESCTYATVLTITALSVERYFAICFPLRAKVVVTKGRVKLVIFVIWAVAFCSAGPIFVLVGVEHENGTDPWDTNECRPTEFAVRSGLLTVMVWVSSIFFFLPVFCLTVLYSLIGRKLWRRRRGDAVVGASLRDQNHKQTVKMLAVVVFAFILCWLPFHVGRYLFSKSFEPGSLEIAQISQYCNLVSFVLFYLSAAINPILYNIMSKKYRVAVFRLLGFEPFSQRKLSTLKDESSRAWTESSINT

[2] = target: T1, Growth hormone secretagogue receptor type 1; assay: Agonist activity at human GHS receptor assessed as intracellular myo-IP1 secretion after 90 mins by HTRF analysis; type: functional, cell-based; conditions: read-out: EC50
[3] = 1-octanol/aqueous buffer distribution coefficient, log D of compound at pH 7.4; type: physicochemical; conditions: 1-octanol/aqueous buffer, read-out: logD
[4] = target: Voltage-gated inwardly rectifying potassium channel KCNH2 (Homo sapiens, UniProt Q12809); assay: Inhibition of human ERG expressed in CHO cells; type: cell-based
Sequence of Voltage-gated inwardly rectifying potassium channel KCNH2 (Q12809 whole entry): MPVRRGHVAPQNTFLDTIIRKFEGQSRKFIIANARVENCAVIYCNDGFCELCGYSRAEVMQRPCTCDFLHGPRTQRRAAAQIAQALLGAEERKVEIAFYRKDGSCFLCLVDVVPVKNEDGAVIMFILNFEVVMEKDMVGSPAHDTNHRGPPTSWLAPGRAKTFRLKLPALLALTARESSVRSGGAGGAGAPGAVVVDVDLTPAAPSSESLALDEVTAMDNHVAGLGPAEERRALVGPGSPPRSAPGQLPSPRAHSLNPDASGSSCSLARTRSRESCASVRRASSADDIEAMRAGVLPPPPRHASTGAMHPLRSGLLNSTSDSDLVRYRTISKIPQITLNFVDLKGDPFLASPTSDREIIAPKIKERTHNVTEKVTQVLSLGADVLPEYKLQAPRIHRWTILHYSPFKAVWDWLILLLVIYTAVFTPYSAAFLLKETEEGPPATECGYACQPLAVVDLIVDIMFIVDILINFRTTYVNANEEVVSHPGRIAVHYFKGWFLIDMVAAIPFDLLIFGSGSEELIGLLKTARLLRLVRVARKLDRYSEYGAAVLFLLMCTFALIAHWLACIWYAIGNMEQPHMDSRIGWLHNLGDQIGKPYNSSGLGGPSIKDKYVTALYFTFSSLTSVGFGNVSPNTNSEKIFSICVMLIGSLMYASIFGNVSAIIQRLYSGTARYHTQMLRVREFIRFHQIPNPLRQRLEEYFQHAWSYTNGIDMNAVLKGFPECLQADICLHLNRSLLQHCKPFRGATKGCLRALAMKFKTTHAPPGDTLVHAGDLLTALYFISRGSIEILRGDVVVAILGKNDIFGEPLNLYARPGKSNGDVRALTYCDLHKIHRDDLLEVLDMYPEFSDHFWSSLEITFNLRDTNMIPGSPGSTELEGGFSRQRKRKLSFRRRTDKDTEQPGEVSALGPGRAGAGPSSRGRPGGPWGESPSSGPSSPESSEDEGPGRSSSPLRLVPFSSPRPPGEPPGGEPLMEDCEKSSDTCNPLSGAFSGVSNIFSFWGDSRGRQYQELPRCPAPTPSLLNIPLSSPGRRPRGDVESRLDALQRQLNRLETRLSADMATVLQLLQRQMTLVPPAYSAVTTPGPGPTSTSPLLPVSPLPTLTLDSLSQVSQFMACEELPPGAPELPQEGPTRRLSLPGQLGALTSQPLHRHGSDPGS
Method in brief: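 hERG currents recorded from CHO cells expressing hERG.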

[5] = Solubility of compound; type: physicochemical
[6] = Protein binding in rat plasma; type: ADME, cell-free; conditions: read-out: PPB (converted)
[7] = Protein binding in dog plasma; type: ADME, cell-free, Canis lupus familiaris; conditions: read-out: PPB (converted)
[8] = Protein binding in human plasma; type: ADME, cell-free; conditions: read-out: PPB (converted)
[9] = Intrinsic clearance in human liver microsomes; type: ADME, microsome; conditions: read-out: CLH
[10] = Intrinsic clearance in dog liver microsomes; type: ADME, Canis lupus familiaris, microsome; conditions: read-out: CLH
[11] = Intrinsic clearance in rat liver microsomes; type: ADME, microsome; conditions: read-out: CLH
Cytochrome P450 3A4 = Cytochrome P450 3A4 (Homo sapiens, UniProt P08684); assay: Inhibition of CYP3A4 (unknown origin); type: ADME
Sequence of Cytochrome P450 3A4 (P08684 whole entry): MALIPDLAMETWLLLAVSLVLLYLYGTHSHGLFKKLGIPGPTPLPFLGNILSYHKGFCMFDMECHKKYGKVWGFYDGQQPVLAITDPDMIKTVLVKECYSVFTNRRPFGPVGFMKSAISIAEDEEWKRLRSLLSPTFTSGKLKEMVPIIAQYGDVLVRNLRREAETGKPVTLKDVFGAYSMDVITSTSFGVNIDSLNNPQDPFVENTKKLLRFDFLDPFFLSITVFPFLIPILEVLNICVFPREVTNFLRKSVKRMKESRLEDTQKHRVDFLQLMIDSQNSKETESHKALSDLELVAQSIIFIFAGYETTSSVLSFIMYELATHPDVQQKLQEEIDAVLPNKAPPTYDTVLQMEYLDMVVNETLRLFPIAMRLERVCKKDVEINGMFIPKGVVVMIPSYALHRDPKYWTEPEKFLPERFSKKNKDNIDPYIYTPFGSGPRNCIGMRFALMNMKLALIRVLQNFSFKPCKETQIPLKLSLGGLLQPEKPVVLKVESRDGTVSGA

Cytochrome P450 2D6 = Cytochrome P450 2D6 (Homo sapiens, UniProt P10635); assay: Inhibition of CYP2D6 (unknown origin); type: ADME
Sequence of Cytochrome P450 2D6 (P10635 whole entry): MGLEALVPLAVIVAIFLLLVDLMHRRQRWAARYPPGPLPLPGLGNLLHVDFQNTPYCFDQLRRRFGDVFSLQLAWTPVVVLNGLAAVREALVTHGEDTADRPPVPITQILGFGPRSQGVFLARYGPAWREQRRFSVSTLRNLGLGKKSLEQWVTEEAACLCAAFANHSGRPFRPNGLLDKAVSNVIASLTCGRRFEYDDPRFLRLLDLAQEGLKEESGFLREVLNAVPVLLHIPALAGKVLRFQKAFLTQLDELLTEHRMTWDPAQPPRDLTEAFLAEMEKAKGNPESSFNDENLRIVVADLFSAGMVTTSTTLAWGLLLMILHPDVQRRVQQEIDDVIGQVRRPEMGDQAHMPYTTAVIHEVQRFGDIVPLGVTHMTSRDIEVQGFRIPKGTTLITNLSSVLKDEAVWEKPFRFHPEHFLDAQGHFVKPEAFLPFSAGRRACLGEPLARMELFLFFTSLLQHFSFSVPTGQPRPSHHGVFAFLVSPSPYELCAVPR

Cytochrome P450 1A2 = target: T2, Cytochrome P450 1A2 (Homo sapiens, UniProt P05177); assay: Inhibition of CYP1A2 (unknown origin); type: ADME
T2 sequence (P05177 whole entry): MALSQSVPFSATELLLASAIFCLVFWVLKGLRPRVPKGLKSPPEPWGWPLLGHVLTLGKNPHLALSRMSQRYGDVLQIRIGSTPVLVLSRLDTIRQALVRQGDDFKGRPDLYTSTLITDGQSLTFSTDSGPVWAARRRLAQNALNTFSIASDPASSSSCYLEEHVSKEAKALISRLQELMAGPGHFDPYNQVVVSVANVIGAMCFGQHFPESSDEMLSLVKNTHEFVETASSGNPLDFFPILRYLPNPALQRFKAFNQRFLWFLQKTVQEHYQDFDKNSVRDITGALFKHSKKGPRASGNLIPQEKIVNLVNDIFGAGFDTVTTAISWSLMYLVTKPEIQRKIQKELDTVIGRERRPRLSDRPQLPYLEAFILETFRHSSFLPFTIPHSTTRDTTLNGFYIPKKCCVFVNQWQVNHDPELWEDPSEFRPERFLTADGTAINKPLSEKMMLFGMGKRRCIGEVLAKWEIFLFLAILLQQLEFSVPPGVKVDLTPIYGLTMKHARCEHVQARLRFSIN

Cytochrome P450 2C9 = Cytochrome P450 2C9 (Homo sapiens, UniProt P11712); assay: Inhibition of CYP2C9 (unknown origin); type: ADME
Sequence of Cytochrome P450 2C9 (P11712 whole entry): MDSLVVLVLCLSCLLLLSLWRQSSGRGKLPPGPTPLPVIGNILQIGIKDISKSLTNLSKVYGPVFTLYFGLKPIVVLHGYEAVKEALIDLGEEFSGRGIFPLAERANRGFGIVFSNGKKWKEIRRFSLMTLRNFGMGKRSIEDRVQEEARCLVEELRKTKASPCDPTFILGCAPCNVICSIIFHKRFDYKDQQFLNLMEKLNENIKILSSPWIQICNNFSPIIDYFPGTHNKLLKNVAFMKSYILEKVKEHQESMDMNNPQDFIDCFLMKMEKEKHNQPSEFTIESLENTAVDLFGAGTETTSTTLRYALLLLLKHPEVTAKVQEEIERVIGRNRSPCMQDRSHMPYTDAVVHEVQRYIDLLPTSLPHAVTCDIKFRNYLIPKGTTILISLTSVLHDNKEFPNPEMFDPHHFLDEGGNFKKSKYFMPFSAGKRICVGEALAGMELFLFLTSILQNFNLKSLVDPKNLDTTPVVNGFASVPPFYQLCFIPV

Cytochrome P450 2C19 [12] = target: T3, Cytochrome P450 2C19 (Homo sapiens, UniProt P33261); assay: Inhibition of CYP2C19 (unknown origin); type: ADME
T3 sequence (P33261 whole entry): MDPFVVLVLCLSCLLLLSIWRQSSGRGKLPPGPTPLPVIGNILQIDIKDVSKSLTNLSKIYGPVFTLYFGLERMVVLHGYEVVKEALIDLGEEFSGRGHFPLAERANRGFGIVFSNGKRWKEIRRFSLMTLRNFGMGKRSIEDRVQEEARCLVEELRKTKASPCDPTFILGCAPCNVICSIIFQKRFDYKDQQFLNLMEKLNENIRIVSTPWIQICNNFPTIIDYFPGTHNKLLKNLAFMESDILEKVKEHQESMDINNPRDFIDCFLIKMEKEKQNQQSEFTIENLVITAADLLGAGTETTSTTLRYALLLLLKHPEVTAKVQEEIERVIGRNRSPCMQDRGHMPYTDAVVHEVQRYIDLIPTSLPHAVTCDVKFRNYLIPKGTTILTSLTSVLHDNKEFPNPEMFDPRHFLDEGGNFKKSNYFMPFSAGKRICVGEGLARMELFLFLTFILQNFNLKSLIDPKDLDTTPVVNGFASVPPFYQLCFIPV

[13] = Clearance in Han-Wister rat at 1 mg/kg, iv bolus or 2 mg/kg, po after 24 hrs by LC-MS/MS analysis; type: ADME, organism-based; conditions: Han-Wistar, in vivo
Method in brief: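 Male Han Wistar rats (7–8 weeks, 200–300 g). IV bolus of about 1 mg/Kg via tail vein to two animals, in 5% DMSO/95% SBE-β-CD (30% w/v), pH 7.5. Oral dose of about 2 mg/Kg in the same vehicle. Jugular blood collected from pre-dose to 24 h. K2-EDTA plasma kept at -75±15 °C and analysed by LC-MS/MS.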

[14] = Clearance in Beagle dog at 1 mg/kg, iv or 2 mg/kg, po after 24 hrs by LC-MS/MS analysis; type: ADME, organism-based, Canis lupus familiaris; conditions: in vivo
Method in brief: (§1)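 Male/female beagles (2–5 y, 12–15 kg) were fasted overnight. IV: about 1 mg/Kg as a 15-min infusion to two animals, in 5% DMSO/95% SBE-β-CD (30% w/v) adjusted to pH 7.5. PO: about 2 mg/Kg by gavage, in the same vehicle or 0.5% HPMC/0.1% Tween 80 suspension. Jugular blood was drawn 0.03–24 h (IV) or 0.17–24 h (PO). K2-EDTA plasma analysed by LC-MS/MS.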

[15] = Volume of distribution in Beagle dog at 1 mg/kg, iv or 2 mg/kg, po after 24 hrs by LC-MS/MS analysis; type: ADME, organism-based, Canis lupus familiaris; conditions: in vivo; method in brief: as §1
[16] = Half life in Beagle dog at 2 mg/kg, po after 24 hrs by LC-MS/MS analysis; type: ADME, organism-based, Canis lupus familiaris; conditions: in vivo; method in brief: as §1
[17] = Oral bioavailability in Beagle dog at 2 mg/kg after 24 hrs by LC-MS/MS analysis; type: ADME, organism-based, Canis lupus familiaris; conditions: in vivo; method in brief: as §1
[18] = Fraction absorbed in Beagle dog at 2 mg/kg, po after 24 hrs by LC-MS/MS analysis; type: ADME, organism-based, Canis lupus familiaris; conditions: in vivo, read-out: Fabs
[19] = Time dependent inhibition of CYP450 in human liver microsomes; type: ADME
Rattus norvegicus = assay: Renal clearance in Han-Wister rat at 1 mg/kg, iv bolus or 2 mg/kg, po after 24 hrs by LC-MS/MS analysis; type: ADME, organism-based; conditions: in vivo
[20] = Apparent permeability across apical to basolateral side in human Caco2 cells at pH 7.4; type: ADME, cell-based; conditions: Caco-2, pH 7.4
[21] = Apparent permeability across basolateral to apical side in human Caco2 cells at pH 7.4; type: ADME, cell-based; conditions: Caco-2, pH 7.4
[22] = Efflux ratio of apparent permeability across basolateral to apical over apical to basolateral side in human Caco2 cells; type: ADME, cell-based; conditions: Caco-2
Method in brief: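 Caco-2 monolayers; Papp measured in both directions at pH 7.4 (units 1E-6 cm/s). Efflux ratio taken as Papp basolateral-to-apical divided by Papp apical-to-basolateral.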

[23] = Apparent intrinsic permeability across apical to basolateral side in human Caco2 cells at pH 6.5; type: ADME, cell-based; conditions: Caco-2, pH 6.5
[24] = Ratio of unbound drug level in brain to plasma in Beagle dog at 1 mg/kg, iv or 2 mg/kg, po after 24 hrs by LC-MS/MS analysis; type: ADME, organism-based, Canis lupus familiaris; conditions: read-out: K(p,uu,brain)
Mu-type opioid receptor [25] = target: T4, Mu-type opioid receptor (Homo sapiens, UniProt P35372); assay: Agonist activity at mu1-opioid receptor (unknown origin)
T4 sequence (P35372 whole entry): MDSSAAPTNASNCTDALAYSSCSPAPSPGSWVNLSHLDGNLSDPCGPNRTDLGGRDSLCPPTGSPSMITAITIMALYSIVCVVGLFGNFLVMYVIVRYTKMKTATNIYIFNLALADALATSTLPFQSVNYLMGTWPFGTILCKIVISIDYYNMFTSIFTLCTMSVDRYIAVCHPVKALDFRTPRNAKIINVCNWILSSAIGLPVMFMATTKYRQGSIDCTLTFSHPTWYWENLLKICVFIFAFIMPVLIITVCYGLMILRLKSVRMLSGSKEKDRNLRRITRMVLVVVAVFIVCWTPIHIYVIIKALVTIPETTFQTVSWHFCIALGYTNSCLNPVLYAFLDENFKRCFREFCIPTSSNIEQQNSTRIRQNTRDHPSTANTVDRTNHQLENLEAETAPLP

Mu-type opioid receptor [26] = target: T4, Mu-type opioid receptor; assay: Agonist activity at mu1-opioid receptor (unknown origin) by cell-based assay
[27] = Drug elimination in Beagle dog urine by LC-MS/MS analysis; type: ADME, Canis lupus familiaris; conditions: read-out: Drug excretion
Canis familiaris [28] = species on record: Canis familiaris; assay: Drug metabolism in Beagle dog assessed as hydroxylation of 5-methyl of indole ring by LC-MS/MS analysis; type: ADME, organism-based, Canis lupus familiaris; conditions: in vivo
Cytochrome P450 2C19 [29] = target: T3, Cytochrome P450 2C19; assay: Drug metabolism assessed as CYP2C19 (unknown origin)-mediated hydroxylation of methyl group of indole; type: ADME
Canis familiaris [30] = assay: Increase in plasma IGF1 level in Beagle dog at 8 mg/kg, po measured after 24 hrs post dose by ELIS; type: functional, organism-based; conditions: Canis lupus familiaris
Method in brief: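 Dog blood taken before dosing and at 15, 30, 45 min and 1, 2, 4, 7, 12, 24 h post dose into K2EDTA tubes. Centrifuged at 4°C; plasma frozen below -80°C until IGF-1 analysis.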

- pIC50 [1]: 8.40
- pEC50 [2]: 8.70
- logD [3]: 2.4
- solubility [5]: 100 µM (≈ 39 µg/mL)
- fraction unbound [6]: 0.96
- fraction unbound [7]: 0.92
- fraction unbound [8]: 0.88
- microsomal CLint [9]: 4 to 9 µL/min/mg
- microsomal CLint [10]: 9 µL/min/mg
- microsomal CLint [11]: 48 µL/min/mg
- pIC50 (Cytochrome P450 3A4): < 4.70
- pIC50 (Cytochrome P450 2D6): < 4.70
- pIC50 (Cytochrome P450 1A2): < 4.70
- pIC50 (Cytochrome P450 2C9): < 4.70
- pIC50 (Cytochrome P450 2C19 [12]): < 4.70
- clearance [13]: 170 mL/min/kg
- clearance [14]: 18.8 to 26 mL/min/kg
- Vd [15]: 4.8 to 5.8 L/kg
- half-life [16]: 13.2 to 16.6 h
- bioavailability [17]: 9 to 13%
- Fa at 24 h [18]: 20%
- TDI [19]: Not Active
- CL (Rattus norvegicus): > 5%
- Papp A→B [20]: 0.6 ×10⁻⁶ cm/s
- Papp B→A [21]: 17.7 ×10⁻⁶ cm/s
- efflux ratio [22]: 67.2
- Papp A→B [23]: < 2.4 ×10⁻⁶ cm/s
- Kp uu at 24 h [24]: < 0.02
- pIC50 (Mu-type opioid receptor [25]): 7.10
- pIC50 (Mu-type opioid receptor [26]): 6.63
- dose excreted [27]: 2%
- Drug metabolism (Canis familiaris [28]): Metabolite_Detected
- Drug metabolism (Cytochrome P450 2C19 [29]): Metabolite_Detected
Structure (SMILES): CN(C)CCNC(=O)[C@H]1c2ccccc2C[C@@H]1NC(=O)c1cc2ccccc2[nH]1
- pIC50 [4]: 4.50
- Activity (Canis familiaris [30]): Active
